The nature of data set [1]: Cytotoxicity against human H460 cells after 48 hrs by MTT assay. Format: functional, cell-based. To be noted: NCI-H460, 48 h. In a few lines:
(§1)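 Cells seeded at 10⁴ per well in DMEM with 10% FBS and grown overnight. Compound at a range of concentrations for 48 h, in triplicate. MTT (5 mg mL⁻¹ stock) added for the last 4 h, formazan dissolved in DMSO, absorbance read at 570 nm. Percent inhibition used to derive IC50. Values are mean ± SEM of at least three independent experiments.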

The test system of data set [2] is SK-OV-3. The data set is described as follows: Cytotoxicity against human SKOV3 cells after 48 hrs by MTT assay. Format: functional, cell-based. To be noted: SK-OV-3, 48 h. In a few lines:
as §1
(Tetrazolium assays rely on reduction of a dye to a coloured formazan, in cell work by metabolically active cells.)

Data set [3] can be described thus: Cytotoxicity against human PANC1 cells after 48 hrs by MTT assay. The class given is functional, cell-based. The settings on record: PANC-1, 48 h. In a few lines:
as §1

The test system of data set [4] is SMMC-7721. The experiment in a line: Cytotoxicity against human SMMC7721 cells after 48 hrs by MTT assay. The settings on record: SMMC-7721, 48 h. The class given is functional, cell-based. In a few lines:
as §1

For data set [5], the system named is EJ. The experiment in a line: Cytotoxicity against human EJ cells after 48 hrs by MTT assay. Format: functional, cell-based. In a few lines: as §1
Data set [6] concerns MCF7. The data set is described as follows: Cytotoxicity against human MCF7 cells after 48 hrs by MTT assay. Format: functional, cell-based. To be noted: MCF7, 48 h. In a few lines:
as §1

Data set [7] in a line: Cytotoxicity against human SGC7901 cells after 48 hrs by MTT assay. The class given is functional, cell-based. To be noted: SGC-7901, 48 h. In a few lines:
as §1

Data set [8] concerns SMMC-7721. The data set is described as follows: Induction of apoptosis in human SMMC7721 cells assessed as late apoptotic cells at 12 uM after 48 hrs by annexin V-FITC/propidium iodide staining-based flow cytometry (reference value: 1.55%). The class given is functional. (A flow cytometer gives signals particle by particle.)
Data set [9] concerns SMMC-7721. The experiment in a line: Inhibition of Ras in human SMMC7721 cells assessed as reduction in phosphorylated Akt level at 12 uM after 8 hrs by immunoblotting analysis. The class given is cell-based. In a few lines: (§2)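 SMMC-7721 cells at 1.5 × 10⁵/mL treated with 3.0, 6.0 or 12 µmol/L compound or vehicle for 8 h. Cells lysed, 50 µg protein per lane run on 12% SDS–PAGE gels. Blots probed for total and phospho-ERK1/2 (Thr202/Tyr204), total and phospho-Akt (Ser473), and β-actin. Densitometry relative to β-actin. Means ± SEM of three experiments.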
A general note: In western blotting, separated proteins are transferred to a membrane and probed.

Data set [10] in a line: Lipophilicity, log P of the compound in 10% PEG400 aqueous solution. The class given is physicochemical.
The subject of data set [11] is SMMC-7721. The experiment in a line: Induction of apoptosis in human SMMC7721 cells assessed as necrotic cells at 12 uM after 48 hrs by annexin V-FITC/propidium iodide staining-based flow cytometry (reference value: 0.77%). Format: functional.
The test system of data set [12] is SMMC-7721. The data set is described as follows: Induction of apoptosis in human SMMC7721 cells assessed as early apoptotic cells at 12 uM after 48 hrs by annexin V-FITC/propidium iodide staining-based flow cytometry (reference value: 3.87%). Format: functional.
A short description of data set [13]: Aqueous solubility of the compound in 10% PEG400 aqueous solution after 24 hrs by HPLC analysis. The class given is physicochemical. In a few lines: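 Roughly 20.0 mg of solid in 5 mL of 10% PEG400 in water. Sonicated 10 min, then stirred 24 h at 25 °C in a water bath. Centrifuged 10 min at 10,000 rpm and the supernatant passed through a microporous membrane. Concentration measured by HPLC against a standard curve.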

Data set [14] deals with SMMC-7721. The data set is described as follows: Inhibition of Ras in human SMMC7721 cells assessed as reduction in phosphorylated ERK1 level at 12 uM after 8 hrs by immunoblotting analysis. The class given is cell-based. In a few lines:
as §2

Data set [15] has as its system SMMC-7721. The data set is described as follows: Inhibition of Ras in human SMMC7721 cells assessed as reduction in phosphorylated ERK2 level at 12 uM after 8 hrs by immunoblotting analysis. The class given is cell-based. In a few lines: as §2
The test system of data set [16] is SMMC-7721. The experiment in a line: Induction of apoptosis in human SMMC7721 cells assessed as viable cells at 12 uM after 48 hrs by annexin V-FITC/propidium iodide staining-based flow cytometry (reference value: 93.81%). The class given is functional. The settings on record: SMMC-7721, 48 h, read-out: Activity.

Structures are written as SMILES. Converted amounts (≈) assume the structure as drawn. The source made the active and inactive calls. No cut-off for these calls is given here.

In general, IC50 refers to the concentration that gives 50% inhibition. Low values mean greater potency in that assay, high ones weaker potency in that assay. Regarding `CC(C)=CCC/C(C)=C/CC/C(C)=C/CSc1ccccc1C(=O)NCCNC(=O)c1ccccc1SC/C=C(\C)CC/C=C(\C)CCC=C(C)C`, the IC50 in [1], in [2], in data set [3], in data set [4], in [5] and in data set [6] was greater than 50 µM throughout. The compound also showed an IC50 in data set [7] greater than 50 µM.
Regarding `CC(C)=CCC/C(C)=C/CC/C(C)=C/CSc1ccccc1C(=O)N1CCN(C(=O)c2ccccc2SC/C=C(\C)CC/C=C(\C)CCC=C(C)C)CC1`, the IC50 in [1], in data set [2], in data set [3], in data set [4], in data set [5] and in data set [6] was greater than 50 µM each time. Further, the half-maximal inhibitory concentration (IC50) in data set [7] is greater than 50 µM.
With `CNC(=O)c1cc(Oc2ccc(NC(=O)Nc3ccc(Cl)c(C(F)(F)F)c3)cc2)ccn1` [SORAFENIB], the IC50 in data set [1] came to 10.8 µM; in data set [2] it was 9.25 µM; in data set [3] it was 12.3 µM; in [4], 18.7 µM; in [5], 22.9 µM; in [6], 9.12 µM. Further, the IC50 in data set [7] stood at 11.5 µM.
`CC(C)=CCC/C(C)=C/CC/C(C)=C/CSc1ccccc1C(=O)NCCN`: the 50% inhibitory concentration (IC50) in data set [1] is 36 µM; in [2] it was 31.6 µM; in data set [3], greater than 50 µM; in [4], 25.2 µM; in data set [5], greater than 50 µM; in [6], 28.7 µM. In data set [7], this compound registered an IC50 of 33.8 µM.
In the case of `CC(C)=CCC/C(C)=C/CC/C(C)=C/CSc1ccccc1C(=O)NCCOCCNC(=O)c1ccccc1SC/C=C(\C)CC/C=C(\C)CCC=C(C)C`, the IC50 in data set [1] was 43.5 µM; in data set [2], 34.4 µM; in data set [3], 29.8 µM; in data set [4], 29 µM; in [5], 27.8 µM; in data set [6] it was 30 µM. This compound also gave an IC50 in [7] of 43.8 µM.
For `CC(C)=CCC/C(C)=C/CC/C(C)=C/CSc1ccccc1C(=O)NCCCN`, the IC50 in data set [1] stood at 20.4 µM; in data set [2], 12.3 µM; in [3], 11.8 µM; in [4], 10.6 µM; in data set [5], 17.2 µM; in data set [6], 13.7 µM. This compound also registered an IC50 in data set [7] of 12.8 µM.
As usually defined, the logP is the decadic logarithm of the partition coefficient of the neutral form, usually between octanol and water. Lower therefore signals a more hydrophilic compound. As a reminder, the solubility is the dissolved amount per volume that the medium holds. A lower solubility goes with little dissolved substance. With `CC(C)=CCC/C(C)=C/CC/C(C)=C/CSc1ccccc1C(=O)O` [SALIRASIB], the Activity in [8] was 5.87%; in data set [11] it was 0.21%; in [12], 13.49%. The IC50 in [1] amounted to 49.2 µM; in [2] it was 51.2 µM; in [3], 53.6 µM; in [4], 69.7 µM; in [5] it was 47.6 µM; in data set [6], 49.1 µM. Moreover, the IC50 in data set [7] turned out to be 41.3 µM. Besides, the result in data set [9], in data set [14] and in data set [15] was Active. In [10], this compound showed a logP of 6.32. Moreover, the solubility at 24 h in [13] was found to be 3650 µg/mL (≈ 10.2 mM). Also, the viability at 12 µM in data set [16] stood at 80.4%.
Regarding `CC(C)=CCC/C(C)=C/CC/C(C)=C/CSc1ccccc1C(=O)NCCCNC(=O)c1ccccc1SC/C=C(\C)CC/C=C(\C)CCC=C(C)C`, the IC50 in data set [1], in [2], in data set [3], in [4], in data set [5] and in data set [6] was greater than 50 µM each time. In [7], this compound showed a concentration for half-maximal inhibition (IC50) greater than 50 µM.
As to `CC(C)=CCC/C(C)=C/CC/C(C)=C/CSc1ccccc1C(=O)NCCCCCN`, the IC50 was found to be 8.84 µM in data set [1]; 7.13 µM in data set [2]; 7.56 µM in data set [3]; 9.21 µM in data set [4]; 9.85 µM in data set [5]; 7.83 µM in data set [6]. Besides, inhibition in [7] was half-maximal at 7.35 µM (IC50). In addition, the logP in [10] amounted to 5.98. In [13], this compound came in with a solubility at 24 h of 18000 µg/mL (≈ 40.6 mM).
On to `CC(C)=CCC/C(C)=C/CC/C(C)=C/CSc1ccccc1C(=O)NCCCCN`, for which the IC50 was found to be 12.5 µM in data set [1]; 7.8 µM in data set [2]; 10.5 µM in data set [3]; 15 µM in data set [4]; 13.1 µM in data set [5]; 11.2 µM in [6]. Also, 11.2 µM corresponded to half-maximal inhibition in [7] (IC50).
Take `CC(C)=CCC/C(C)=C/CC/C(C)=C/CSc1ccccc1C(=O)NCCCCCNC(=O)c1ccccc1SC/C=C(\C)CC/C=C(\C)CCC=C(C)C`: the IC50 in [1] is 47.1 µM; in data set [2], 41.9 µM; in data set [3] it was greater than 50 µM; in [4], 36.2 µM; in data set [5], 39.5 µM; in [6], greater than 50 µM. The 50% inhibitory concentration (IC50) in data set [7] was greater than 50 µM. Also, the solubility at 24 h in data set [13] was less than 10 µg/mL.
For the compound `CC(C)=CCC/C(C)=C/CC/C(C)=C/CSc1ccccc1C(=O)NCCCCCCN`, the IC50 in [1] was found to be 7.52 µM; in data set [2], 7.66 µM; in data set [3], 8.69 µM; in data set [4], 7.93 µM; in data set [5], 10.1 µM; in data set [6] it was 8.01 µM. The same compound had an IC50 in data set [7] of 7.87 µM.
As to `CC(C)=CCC/C(C)=C/CC/C(C)=C/CSc1ccccc1C(=O)NCCCCCCNC(=O)c1ccccc1SC/C=C(\C)CC/C=C(\C)CCC=C(C)C`, the IC50 in data set [1] is greater than 50 µM; in [2], greater than 50 µM; in data set [3] it was greater than 50 µM; in [4], greater than 50 µM; in data set [5], 43.9 µM; in data set [6], 40.6 µM. The compound also yielded an IC50 in data set [7] greater than 50 µM.
On to `CC(C)=CCC/C(C)=C/CC/C(C)=C/CSc1ccccc1C(=O)N1CCNCC1`, for which the IC50 is 26.3 µM in [1]; greater than 50 µM in data set [2]; 22.5 µM in [3]; 32.4 µM in [4]; 27.5 µM in data set [5]; 34.1 µM in [6]. The compound further came in with a 50% inhibitory concentration (IC50) in data set [7] of 25.7 µM.
For the compound `CC(C)=CCC/C(C)=C/CC/C(C)=C/CSc1ccccc1C(=O)NCCCCNC(=O)c1ccccc1SC/C=C(\C)CC/C=C(\C)CCC=C(C)C`, the IC50 in [1] was greater than 50 µM; in data set [2], greater than 50 µM; in data set [3] it was greater than 50 µM; in [4], greater than 50 µM; in [5], greater than 50 µM; in data set [6] it was 45.8 µM. Moreover, in data set [7], the 50% inhibitory concentration (IC50) was greater than 50 µM.
